Measured values from paper PMC9233244 (Diabetes, 2022).

B1: GDF15: recombinant human GDF15, cytokine used as aversive agent (protein, UniProt Q99988 195-308, looked up)
Growth/differentiation factor …: ARARNGDHCPLGPGRCCRLHTVRASLEDLGWADWVLSPREVQVTMCIGACPSQFRAANMHAQIKTSLHRLKPDTVPAPCCVPASYNPMVLIQKTDTGVSLQTYDDLLAKDCHCI

Experiments:
Format in all cases: in vivo, mouse
[1] = tested on: WT and Gipr−/− mice; assay: intraperitoneal glucose tolerance test in WT and Gipr−/− mice
[2] = tested on: obese high-fat-fed mice; assay: body weight and food intake in obese high-fat-fed mice
[3] = tested on: brain neuronal activity (cFos); assay: whole-brain cFos analysis; conditions: 120 min
Method in brief: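 Chow-fed male C57BL/6J mice were acclimated with daily s.c. PBS for 4 days. On day 5 they received s.c. GIPR agonist (10 nmol/kg), PYY analog (100 nmol/kg), GDF15 (2 nmol/kg) or combinations. Mice were formalin-perfused 120 min post-dose, and brains were iDISCO+-cleared, cFos-immunostained (rabbit, 1:200), light-sheet imaged and registered. Counts came from voxel-based statistics within PBN_D/PBN_V hotspots defined by averaged PYY- and GDF15-group signal. Vehicle n = 8.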

[4] = agent alone, dosed once daily, 72-h dosing period, n = 6 per group

Molecule | blood glucose in intraperitoneal glucose tolerance test [1] | weight loss in combination with the LAPYY analog ([2]; LAGIPRA 10 nmol/kg plus LAPYY analog, once daily) | body weight [2, 4] | food intake [2, 4] | number of cFos+ cells in the BST [3] | number of cFos+ cells in the NTS and DMX [3] | brain regions with decreased cFos expression ([3]; GDF15 2 nmol/kg s.c., vs vehicle, n = 8) | brain regions with increased cFos expression ([3]; GIPRA 10, PYY 100, GDF15 2 nmol/kg s.c., vs vehicle, n = 8)
LAGIPRA | lowering blood glucose | only delivered greater weight loss in combination with a low dose of the LAPYY analog | reduced | reduced | – | – | – | –
B1 | – | – | – | – | increased numbers | increased number | decreased cFos expression in nine regions | increased cFos expression in seven brain areas
